# Compound activity as filed in PubChem BioAssay.
# Sampled rows, rich in hits. Any-hit rate of the full collection: about 2.3%.
# TRPC6 activator: activates the mouse TRPC6 cation channel; Q61143; HEK293-TRPC6 membrane potential dye fluorescence; stronger effect = higher value; B-score at 10 µM; 310,000 tested, 0.13% active; AID 2550;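 active = B-score of the integrated fluorescence ratio above library mean plus 3 SD, and starting fluorescence ratio within library mean plus 5 SD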;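 note: higher score means more depolarization so channel activation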
# TRPC4 potent: TRPC4 (mouse) allosteric potentiation; Q9QUQ5; HEK293 TRPC4beta/mu-opioid, DAMGO EC20, Fluo-4 Ca2+ flux; stronger effect = higher value; 310,000 tested, 0.42% active; B-score at 10 µM;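 active = B-score of calcium response area above 5 SD of library B-scores, with initial fluorescence ratio within 5 SD of library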
# TRPC4 block: inhibitors of mouse TRPC4 channel; Q9QUQ5; HEK293 TRPC4beta/mu-opioid, DAMGO-evoked Fluo4 calcium flux; stronger effect = lower value; B-score at 10 µM; 300,000 tested, 0.39% active; AID 2247;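 active = B-score over 3 SD under the library average, no early fluorescence shift, positive overall ratio signal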
#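 material = TRPC4beta/mu-opioid receptor HEK293 cell line | probe or stimulus = sequential submaximal and maximal DAMGO stimulation | compound dosing = one concentration per compound | measured by = Fluo4 Ca2+ flux fluorescence | evaluation = integrated fluorescence ratio relative to baseline, converted to per-well B score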
# TRPC6 inh: blocks the mouse TRPC6 cation channel. HEK293-TRPC6, membrane potential dye, ACh-evoked depolarization; stronger effect = lower value. B-score at 10 µM. 310,000 tested, 1.1% active. AID 2553;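 active = B-score under library mean minus 3 SD, initial fluorescence not abnormally high, positive integrated signal ratio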;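 note: B-score derived from integrated fluorescence ratio over the kinetic read; more negative B-score means stronger inhibition of depolarization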
# TRPC4 act: TRPC4 (mouse) channel activation. HEK293 TRPC4beta/mu-opioid, Fluo4 calcium fluorescence; stronger effect = higher value. 310,000 tested, 0.49% active. Q9QUQ5. B-score at 10 µM;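 active = B-score above 5 SD of library B-scores, and initial fluorescence ratio not above library mean plus 5 SD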;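 note: positive B-score marks a calcium rise read as TRPC4 activation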
#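 Technique: kinetic Fluo4 calcium fluorescence; Test system: TRPC4beta and mu-opioid receptor HEK293 stable cells; Measure: B-scored integrated calcium fluorescence ratio; Benchmarks: low control buffer alone, high control maximal DAMGO; Schedule: 45 min room-temperature Fluo4 loading, 110 s read.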
# TRPC4 sel inh 2: mouse TRPC4 off-target activity of TRPC6 inhibitors, second screen; shares compounds with TRPC6 inh; inhibition, % at 10 µM; HEK293 TRPC4/MOR, membrane potential dye fluorescence; channel activated by saturating DAMGO dose; AID 2776; 920 tested, 42% active;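 active = compounds whose fluorescence signal differed from control wells by over 3 SD, either direction, in both duplicate plates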
# TRPC4 spec: selectivity of TRPC6 inhibitors: effect on mouse TRPC4; activity change, negative = inhibition, % at 10 µM; 920 tested, 61% active; shares compounds with TRPC6 inh; HEK293 TRPC4/mu-opioid, membrane potential fluorescence; AID 2777;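 active = rise or fall in signal beyond 3 SD of buffer-only wells in both replicate plates, either sign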;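 note: integrated kinetic ratio of fluorescence range over baseline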
# HEK293 MPD ctr 2-1: second check of TRPC6 inhibitor effects in parental HEK293 cells. shares compounds with TRPC6 inh. parental HEK293 membrane potential dye fluorescence; maximal acetylcholine challenge after compound addition. signal change vs control, % at 10 µM. 920 tested, 31% active. AID 2779;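 active = membrane potential signal moving either way by over 3 SD of the maximum-effect control, in both duplicate plates, meaning non-specific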
# HEK293 MPD ctr-1: counter-screen for TRPC6 inhibitors: effect in parental HEK293 cells; 920 tested, 60% active; shares compounds with TRPC6 inh; parental HEK293 membrane potential dye fluorescence; membrane potential signal change, % at 10 µM;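 active = membrane potential signal shifting up or down by more than 3 SD of buffer-only wells, on both duplicate plates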
# HEK293 MPD ctr-2: counter-screen for TRPC6 modulators: effect in parental HEK293 cells | shares compounds with TRPC6 inh | membrane potential dye fluorescence | membrane potential signal change, % at 10 µM | 2,400 tested, 51% active | AID 488924;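 active = membrane potential signal moves up or down beyond 5 SD from buffer-only wells, on both duplicate plates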
# HEK293 MPD ctr 2-2: second check of TRPC6 modulator effects in parental HEK293 cells. shares compounds with TRPC6 inh. membrane potential dye fluorescence; after compound, maximal acetylcholine stimulation. inhibition, % at 10 µM. 2,400 tested, 14% active;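 active = membrane potential signal drops by more than 5 SD from the mean control signal, in both duplicate plates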
# TRPC4/MOR mod: selectivity of TRPC6 modulators against mouse TRPC4; 2,400 tested, 69% active; HEK293 TRPC4/mu-opioid, membrane potential fluorescence; shares compounds with TRPC6 inh; percent change from control (negative = decrease, positive = increase), % at 10 µM;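 active = membrane potential signal moved up or down beyond 5 SD of buffer control wells, in both duplicate plates, actives on both sides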
# TRPC4 ctr inh 2: second check of whether TRPC6 modulators also affect mouse TRPC4 | shares compounds with TRPC6 inh | HEK293 TRPC4/mu-opioid, membrane potential dye fluorescence; stimulated with maximal-effect DAMGO | inhibition, % at 10 µM | 2,400 tested, 55% active;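 active = drop in membrane potential signal beyond 5 SD of the control wells in both duplicate plates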;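 note: TRPC4 counter screen for TRPC6 hits run under conditions tuned for TRPC6 not TRPC4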
# TRPC6 inh conf: confirmation of mouse TRPC6 inhibitors. 3,300 tested, 43% active. inhibition, % at 10 µM. HEK293-TRPC6, membrane potential dye, ACh-evoked depolarization. shares compounds with TRPC6 inh;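 active = fluorescence ratio falls more than 5 SD below the full-stimulation control mean, in both duplicate runs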;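 note: integrated fluorescence ratio of peak minus minimum over baseline after agonist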
# TRPC6 act confirm: mouse TRPC6 activator confirmation. shares compounds with TRPC6 inh. HEK293-TRPC6 membrane potential dye fluorescence, FDSS. activation, % at 10 µM. 2,800 tested, 11% active. AID 488961;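 active = ratio signal rise beyond 5 SD above unstimulated control wells' mean, seen in both duplicate runs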
# A number is an active result; 0 = inactive; - = no result given.
SMILES,TRPC6 activator,TRPC4 potent,TRPC4 block,TRPC6 inh,TRPC4 act,HEK293 MPD ctr-2,HEK293 MPD ctr 2-2,TRPC4/MOR mod,TRPC4 ctr inh 2,TRPC6 inh conf,TRPC6 act confirm,others
CCOc1ccc(C(CC(=O)O)NS(=O)(=O)c2ccc(C)cc2)cc1OC (stereo not drawn),0,0,0,0,0,-,-,-,-,-,-,
CCOC(=O)c1cnc2ccc(OCC)cc2c1NCCN1CCOCC1,0,0,0,-5.2,0,0,0,0,41%,0,0,
O=C(CSc1cccc[n+]1[O-])Nc1c(Br)cc([N+](=O)[O-])cc1Br,0,0,0,0,0,-,-,-,-,-,-,
CCOC(=O)N1CCN(S(=O)(=O)c2ccc(OCC)c3ccccc23)CC1,0,0,0,-7.8,0,-,-,-,-,0,0,TRPC4 sel inh 2=0;TRPC4 spec=0;HEK293 MPD ctr 2-1=0;HEK293 MPD ctr-1=0
OC(CCN1CCCCC1)(c1ccccc1)c1ccccc1,0,0,0,-7.1,0,-,-,-,-,74%,-,TRPC4 sel inh 2=0;TRPC4 spec=17%;HEK293 MPD ctr 2-1=-7.0%;HEK293 MPD ctr-1=12%
CCC1CCCCN1CC(O)Cn1c2ccccc2n2c(=O)cc(C)c(C#N)c12 (stereo not drawn),0,0,0,-7.8,0,-,-,-,-,57%,0,TRPC4 sel inh 2=78%;TRPC4 spec=0;HEK293 MPD ctr 2-1=0;HEK293 MPD ctr-1=-153%
CCOC(=O)c1cc2c(=O)n3ccccc3nc2n(C(C)C)c1=NC(=O)c1ccco1,0,0,0,0,0,-,-,-,-,-,-,
Cc1ccc(Nc2nc(NCCCN3CCOCC3)nc(N)c2[N+](=O)[O-])cc1C,0,0,0,0,0,-,-,-,-,-,-,
Cc1cccc(-c2nc(CN3CCCC(C(=O)NC4CCC(C)CC4)C3)c(C)o2)c1 (stereo not drawn),0,0,0,-6.5,0,182%,0,33%,46%,0,-,
CN1CCN(c2nc(-c3ccccc3)ncc2S(=O)(=O)c2ccccc2)CC1,0,0,0,0,0,-,-,-,-,-,-,
CCCn1c(=N)n(CC(=O)c2ccc(Cl)cc2)c2ccccc21,0,0,0,-7.3,0,-,-,-,-,0,0,TRPC4 sel inh 2=25.5%;TRPC4 spec=35.3%;HEK293 MPD ctr 2-1=257.5%;HEK293 MPD ctr-1=3.4%
CCOC(=O)c1[nH]ncc1CN1CCCC(C(=O)c2cccc3ccccc23)C1 (stereo not drawn),0,0,0,0,0,-,-,-,-,-,-,
N#C/C(=C\Nc1ccc(Cl)cc1)S(=O)(=O)c1ccccn1,0,0,0,0,0,-,-,-,-,-,-,
CCN(CC)CCCN(C(=O)c1ccccc1C)c1nc(-c2ccc(OC)cc2)cs1,0,0,0,0,0,-,-,-,-,-,-,
CN1CCN(c2nc(-c3ccccn3)nc3ccccc23)CC1,0,0,0,-16,0,-428%,82%,-70%,72%,74%,0,
Oc1ccc(CN2CCc3ccccc3C2)c2cccnc12,0,0,-5,-7.3,0,-,-,-,-,0,0,TRPC4 sel inh 2=49%;TRPC4 spec=2.4%;HEK293 MPD ctr 2-1=0;HEK293 MPD ctr-1=5.0%
CCN1CC2=C(OC(N)=C(C#N)C2c2ccccc2)/C(=C\c2ccccc2)C1 (stereo not drawn),0,0,0,0,0,-,-,-,-,-,-,
S=C(NCCCN1CCOCC1)Nc1ccc(Cl)cc1Cl,0,0,0,-5.33,0,0,0,0,0,0,0,
O=C1S/C(=C/c2ccc(N3CCOCC3)o2)C(=O)N1Cc1c(F)cccc1Cl,17,0,0,0,0,0,0,100%,0,0,0,
CCC1=Nc2cc(C(=O)N3CCCCC3)ccc2Sc2ccc(C)cc21,0,0,0,0,0,-,-,-,-,-,-,
Cc1cc(NC(=O)COC(=O)C2CC(=O)N(c3ccc(Cl)cc3)C2)no1 (stereo not drawn),0,0,0,0,0,-,-,-,-,-,-,
CCN(CC(=O)Nc1cc(Cl)ccc1C)C(=O)c1ccc(=O)n(Cc2ccccc2)n1,0,0,0,0,0,-,-,-,-,-,-,
Nc1cccc(C(=O)NCCNC(=O)c2cccc(N)c2)c1,0,0,0,-7.09,0,-,-,-,-,0,0,TRPC4 sel inh 2=0;TRPC4 spec=0;HEK293 MPD ctr 2-1=0;HEK293 MPD ctr-1=0
O=C(CSc1ccc2c(c1)OCCO2)NCCc1ccc(Cl)cc1Cl,0,0,0,-5.4,0,350%,0,16%,0,0,0,
O=C(Nc1nc2ccccc2n1CCN1CCCCC1)c1ccc(Cl)cc1,0,0,0,0,0,-,-,-,-,-,-,
SMILES,TRPC6 activator,TRPC4 potent,TRPC4 block,TRPC6 inh,TRPC4 act,HEK293 MPD ctr-2,HEK293 MPD ctr 2-2,TRPC4/MOR mod,TRPC4 ctr inh 2,TRPC6 inh conf,TRPC6 act confirm,others
COC(=O)CSc1nnc(-c2ccccn2)n1N,0,0,0,0,0,-,-,-,-,-,-,
CCOC(=O)c1ccc(NC(=O)CCNS(=O)(=O)c2cc(Br)cnc2N)cc1,0,0,0,-6.9,0,0,0,-20%,0,79%,0,
c1ccc(-c2nc(-c3ccccn3)nc(-c3ccccn3)n2)nc1,0,0,0,-6.7,0,-,-,-,-,0,0,TRPC4 sel inh 2=0;TRPC4 spec=-19%;HEK293 MPD ctr 2-1=4.0%;HEK293 MPD ctr-1=-266%
c1ccc(Cn2c3ccccc3c3nnc(SCCN4CCCCC4)nc32)cc1,0,0,0,0,0,-,-,-,-,-,-,
COc1ccc(-c2nnc(SCC(=O)N3CCCC3)o2)c(OC)c1,0,0,0,0,0,-,-,-,-,-,-,
Cc1ccc(CN2CCSc3ccc(C(=O)NCCCN4CCOCC4)cc32)cc1,0,0,0,0,0,-,-,-,-,-,-,
COCCNC(=S)N1CCOCC1,0,0,0,0,0,-,-,-,-,-,-,
CN(C)CCOC1c2ccccc2C=Cc2ccccc21,0,0,0,-5.5,0,124%,84%,22%,42%,68%,-,
Nc1c2c(nc3ccccc13)CSCC2,0,0,0,-7.21,0,-,-,-,-,55.4%,0,TRPC4 sel inh 2=13.0%;TRPC4 spec=-29.6%;HEK293 MPD ctr 2-1=0;HEK293 MPD ctr-1=-481.5%
